HIF act: HIF pathway transcriptional activators, primary screen, cell-based, U2OS HRE-luciferase, luminescence | U2OS HRE-luciferase reporter; normalized: DMSO 0%, desferrioxamine 100% | activation, % at 7.5 µM (by protocol) | 0.32% of 300,000 active | AID 1910, 2009;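 active = mean activation of at least 10% of the iron chelator positive control signal, with at least half of replicates also reaching 10%; inconclusive = mean and replicate majority disagree about reaching 10%; inactive = mean and most replicates under 10%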
CSC inhib: cancer stem cell viability inhibitors, primary screen, luminescence; cancer stem cell-like cells viability; inhibition, % at 7.5 µM; 1.1% of 300,000 active; AID 2717, 2010; in the data active = inhibition above about 75%; inconclusive = no clear call, values can overlap the other calls; tested in HMLE shEcad cells
Beta cell apopt: inhibitors of cytokine-induced beta cell apoptosis, primary screen, luminescence; AID 435005, 2010; 0.8% of 300,000 active; protection from apoptosis, % (concentration not given with the values); INS-1E cytokine-induced death, ATP luminescence, 48 h; percent of positive-control rescue, neutral wells zero;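 active = Every replicate reaches about 75%, or at least half do and their mean reaches it too, limit read from the data; inconclusive = At least half of replicates reach the limit but their mean does not; inactive = Under half of replicates reach the limit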;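 note: higher means more ATP so stronger rescue from cytokine killing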
PfHsp90 yeast 2: growth inhibition of PfHsp90-expressing yeast, primary screen, antimalarial PfHsp90 inhibitor project, S. cerevisiae, BacTiter-Glo luminescence, single point, set 2; BacTiter-Glo ATP, 48 h; yeast lacking PDR1 and PDR3 efflux regulators; 0.32% of 310,000 active; AID 504621, 2011; inhibition, % at 9.4 µM;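 active = every replicate shows inhibition above about 80%, whatever the replicate mean, limit read from the data; inconclusive = mean inhibition reaches the set limit but some replicate falls short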
T cruzi repl: inhibitors of intracellular T. cruzi growth, primary screen, luminescence, NIH3T3 host cells; T. cruzi beta-gal in NIH3T3, 90 h; inhibition, % (concentration not given with the values); 1.4% of 300,000 active;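 active = mean inhibition across valid replicates above about 55%, limit read from the data; inconclusive = mean below that limit but half or more replicates reach it; inactive = mean below it, under half of replicates reach it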;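 note: signal also drops with host cell toxicity which is not excluded here; higher percent means less beta-gal luminescence so fewer parasites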
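System: mouse NIH/3T3 fibroblasts infected with β-gal-expressing T. cruzi Tulahuen C4 / Input: NIH/3T3 cells, 5,000 per well / Buffer or medium: Low-serum DMEM with 2% FBS / Probe or stimulus: 5000 reporter trypomastigotes per well / Schedule: ≥90 h infection period, 3 h prior cell attachment / Measured by: GalScreen luminescence, 60 min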
SKKanGAS inh: S. pyogenes SKKanGAS growth inhibitors in kanamycin, primary screen, streptokinase expression inhibitor project, SKKanGAS strain, BacTiter-Glo luminescence; 1.3% of 300,000 active; AID 1662, 2009; 6 h; inhibition, % at 7.5 µM;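 active = mean replicate score, as percent of positive control median, at least 50; inconclusive = mean below 50 but one replicate at or above 50; inactive = mean and every replicate below 50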;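 note: strain carries kanamycin resistance gene driven by streptokinase promoter and grows in 40 µg/ml kanamycin; loss of luminescence reflects streptokinase promoter inhibition or plain growth inhibition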
Hits are given with their value; – = inactive; ? = inconclusive; · = no result given. In the library only some 3.6% were active in any assay of this set; here they are far more common.

SMILES | HIF act | CSC inhib | Beta cell apopt | PfHsp90 yeast 2 | T cruzi repl | SKKanGAS inh
O=C(Cc1cnn(-c2ccccc2)c1)c1ccc(O)c(O)c1O | – | · | – | – | – | –
Oc1ccc(Cl)cc1Cc1cc(Cl)ccc1O | – | 114 | – | 107 | – | –
Cc1ccc(-c2nnc(Nc3ccc(CC(N)=O)cc3)c3ccccc23)cc1 | – | · | · | – | 60 | –
CCCCCCCNC(=O)C1(CC2CC(c3cccc(Br)c3)=NO2)CCN(C(=O)Cc2ccc(F)cc2)CC1 (centres undefined) | · | – | – | – | · | ·
CCCCCCCCCCCCCCCC[n+]1ccccc1 | · | · | · | 114 | · | ·
Cc1ccc(CNC(=O)CSc2nc3c(sc4ccccc43)c(=O)n2CCCN2CCCC2)cc1 | – | – | – | – | 63.7 | –
CCCCc1nc2cc(C(=O)N3CCCC(OCCC)C3)ccc2o1 (centres undefined) | – | – | – | – | – | –
CCn1c(O)c(/C=C2\C=NN=C2c2ccccc2)sc1=S | – | – | – | – | – | –
CC1CCCC(NC(=O)C2CCN(C(=O)Nc3ccccc3)CC2)C1C (centres undefined) | – | – | – | · | – | –
O=C(NC(=S)NNC(=O)c1cccs1)c1ccco1 | – | – | – | · | – | 61
Cc1cc(Cl)ccc1C(=O)C1CCCN(C(=O)c2cncs2)C1 (centres undefined) | – | – | – | 96.2 | – | –
CCOc1ccccc1-c1c2cc(O)c(=O)cc-2oc2cc(O)c(O)cc12 | · | · | · | 93.1 | · | ·
CCc1noc(C)c1C(=O)N1CCCC(C(=O)c2cc(F)ccc2OC)C1 (centres undefined) | – | – | – | – | 55 | –
Cc1cc(C)c(OCCCCN2CCNCC2)c(C)c1 | – | 82 | – | – | – | –
Fc1ccc(Nc2nc(-c3ccncc3)nc3ccccc23)cc1 | – | – | – | – | – | –
CC(=O)c1c(C)[nH]c(C(=O)OCCCCN2C(=O)c3ccccc3C2=O)c1C | – | – | 104 | – | – | –
CCOC(=O)C1CCCN(Cc2ccc(OCc3ccccc3)cc2)C1 (centres undefined) | – | – | – | – | 62 | –
CCN(CC)S(=O)(=O)c1ccc(N/N=C/c2ccc(O)cc2)nc1 | – | · | – | – | – | –
COc1ccc(NC(=O)c2nc[nH]c2C(=O)N[C@@H](C)C(=O)OC(C)(C)C)cc1 | – | · | – | · | – | –
CCCc1cc(C(=O)NNC(=S)NC2CCCCC2)cs1 | – | – | – | – | – | –
COCCN=c1scc(C)n1/N=C/C1CC2C=CC1C2 (centres undefined) | – | – | – | – | – | –
Cc1cccc(NC(=O)c2nc[nH]c2C(=O)NCCN(CCNC(=O)c2[nH]cnc2C(=O)Nc2cccc(C)c2)CCNC(=O)c2[nH]cnc2C(=O)Nc2cccc(C)c2)c1 | · | – | – | – | · | ·
O=C(CNC1CCN(Cc2ccccc2)CC1)Nc1ccc(S(=O)(=O)N2CCCCC2)cc1 | – | – | – | – | 55 | –
CCN(CC)S(=O)(=O)c1cccc(C(=O)N/N=C/c2ccc([N+](=O)[O-])o2)c1 | – | – | – | – | 56 | –
Cc1cccc(C)c1NC(=O)COn1nnc2ccc(C(F)(F)F)cc21 | – | – | – | – | – | –
SMILES | HIF act | CSC inhib | Beta cell apopt | PfHsp90 yeast 2 | T cruzi repl | SKKanGAS inh
CCCOc1cc(C)c(S(=O)(=O)NCc2cccs2)cc1C | · | – | – | – | · | ·
Nc1nc(Cl)cc(N2CCC(c3cc(-c4ccc(Cl)cc4)n[nH]3)CC2)n1 | – | – | 104 | – | 58 | –
Cc1cccc(CS(=O)(=O)c2ncc(Cl)c(C(=O)NCc3ccc4c(c3)OCO4)n2)c1 | – | – | – | – | – | –
Cc1nnc(C)c2c(C)n(-c3ccccc3)c(C)c12 | – | · | · | – | – | –
N#Cc1ccc(NC(=O)Nc2ccc(Oc3ccc(NC(=O)Nc4ccc(C#N)cc4)cc3)cc2)cc1 | – | – | – | – | 61 | –
Cc1cc(C2CCCCC2)n(O)c(=O)c1 | · | 105 | 88 | 109 | · | ·
CCCOC(=O)CC1C(=O)NCCN1C(=O)OC(C)(C)C (centres undefined) | – | – | – | – | – | –
CCc1ccc(-c2cc(C(F)(F)F)n3nc(C(=O)Nc4c(C)nn(Cc5ccccc5C)c4C)cc3n2)s1 | – | · | – | · | 59 | –
COc1ccc(C(=O)NNC(=S)NC(=O)c2ccc(Cl)cc2)cc1 | – | – | – | – | – | 79
CC1CCC(C(C)C)C(OC(=O)COC(=O)c2cc(O)ccc2N)C1 (centres undefined) | – | – | – | – | 70 | –
Cc1sc2ncnc(N3CCC(C(=O)NCC(=O)Nc4ccc(F)c(F)c4)CC3)c2c1C | – | – | – | – | – | 53
COc1ccc(CCN2C(=O)C=CC2=O)cc1OC | · | · | · | 104 | · | ·
O/N=C(\Cn1ccnc1)c1ccccc1 | · | · | · | – | · | ·
CN(CC(=O)NCCCN1CCOCC1)S(=O)(=O)c1cc(Cl)ccc1Cl | – | – | – | – | – | –
CCN1C(C)=CC(=O)[C@@H](O)[C@H]1c1ccccc1Br | · | · | · | – | · | ·
CCN(CC(=O)Nc1c(F)cccc1F)C(=O)c1ccc(OCC(=O)N2CCOCC2)c(OC)c1 | · | · | · | – | · | ·
O=C(N/N=C/c1cccc(O)c1)c1ccc2c(c1)OCCO2 | – | – | – | – | – | –
O=C(CSc1nc2ccccc2c(=O)n1CCCN1CCOCC1)Nc1ccc(F)c(Cl)c1 | · | – | – | – | · | ·
COc1ccc(/C=C2/Sc3ccc(C(=O)N4CCOCC4)cc3NC2=O)cc1OC | – | – | – | – | – | –
CCN(CC)c1ccc(/C=C(\C#N)c2ccccn2)cc1 | – | 77.6 | – | – | – | –
Cn1nc(-c2ccccc2)c(CSc2ccccc2)c1Cl | – | – | – | – | – | 62
O=C(OCc1ccc(COC(=O)c2ccc(O)cc2)cc1)c1ccc(O)cc1 | – | – | – | – | – | 57.7
CC(=O)N1CCN(CC(O)Cn2c3ccccc3c3ccccc32)CC1 (centres undefined) | – | – | – | – | – | –
CC1(C)CC(=O)C=C(Nc2ccc([N+](=O)[O-])cc2)C1 | – | – | – | – | – | –
COc1ccc(-c2oc(=O)c3cc(OC)c(OC)cc3c2C#CC2(O)CCCCC2)cc1 | · | – | – | – | · | ·
COc1cccc(C(=O)Nc2nc(-c3ccccc3)c(-c3ccccc3)o2)c1 | – | – | – | – | – | 92
CCOC(=O)CN(C(=O)COc1nc(-c2ccccc2)cc(C)c1C#N)c1ccccc1 | – | · | · | – | – | –
Cc1cc(N2CCN(C)CC2)nc2ccc(NC(=S)N3CCN(c4ccc(Cl)cc4)CC3)cc12 | – | 109 | – | – | 61 | –
